Measurements taken from ChEMBL document CHEMBL1212905, “Schisanartane nortriterpenoids with diverse post-modifications from Schisandra propinqua” (J Nat Prod, 2010).
Where a name gives a salt, the structure may show the parent alone.

Assays:
Format in all cases: functional, cell-based
K562 = test: Cytotoxicity against human K562 cells after 72 hrs by SRB assay; conditions: K562, 72 h
A549 = test: Cytotoxicity against human A549 cells after 72 hrs by SRB assay; conditions: A549, 72 h
Method in brief: (§1)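 Adherent cells plated 24 h before treatment and exposed continuously to compound at 100, 10, 1 and 0.1 µM for 72 h. Cells were then fixed and stained with sulforhodamine B, and IC50 was determined. Amrubicin hydrochloride served as the positive control.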

HT-29 = test: Cytotoxicity against human HT-29 cells after 72 hrs by SRB assay; conditions: HT-29, 72 h; method in brief: as §1

SMILES | IC50 (K562) | IC50 (A549) | IC50 (HT-29)
CC(=O)[C@]1(N)Cc2c(O)c3c(c(O)c2[C@@H](O[C@H]2C[C@H](O)[C@H](O)CO2)C1)C(=O)c1ccccc1C3=O [AMRUBICIN HYDROCHLORIDE] | 1.2 µM | 0.94 µM | 4.57 µM
CC1=C[C@@H]2O[C@]34O[C@@]5(CC[C@]6(C)C(=O)[C@](C)(O)[C@]2(OC1=O)[C@H]36)C[C@]12OC(=O)C[C@H]1O[C@@](C)(CO)[C@@H]2CC[C@@]5(O)C4=O [SCHISANDILACTONE A] | > 100 µM | > 100 µM | > 100 µM
C[C@H]1C(=O)O[C@@H]2[C@H]1O[C@]1(C)[C@H]2[C@H]2[C@](C)(CC[C@]34C[C@]56OC(=O)C[C@H]5OC(C)(C)[C@@H]6C[C@H](O)[C@H]3C(=O)[C@@]2(O)O4)[C@@H]1O [SCHISANDILACTONE B] | > 100 µM | > 100 µM | > 100 µM
C[C@H]1C(=O)O[C@@H]2[C@H]1O[C@@]1(C)C(=O)[C@@]3(C)CC[C@]45C[C@]67OC(=O)C[C@H]6OC(C)(C)[C@@H]7C[C@H](O)[C@H]4C(=O)[C@@](O)(O5)[C@H]3[C@@]21O [SCHISANDILACTONE C] | > 100 µM | > 100 µM | > 100 µM
C[C@H]1C(=O)O[C@@H]2[C@H]1O[C@@]1(C)C(=O)[C@@]3(C)CC[C@]45C[C@]67OC(=O)C[C@H]6OC(C)(C)[C@@H]7C[C@@H](O)[C@H]4C(=O)[C@@](O)(O5)[C@H]3[C@@]21O [SCHISANDILACTONE D] | > 100 µM | > 100 µM | > 100 µM
CC1=C[C@@H]([C@@H]2[C@H]3[C@](C)(C(=O)C[C@]45C[C@]67OC(=O)C[C@H]6O[C@@](C)(CO)[C@@H]7CC[C@@H]4[C@@H](O)[C@@]3(O)O5)C(=O)[C@]2(C)O)OC1=O [SCHISANDILACTONE E] | > 100 µM | > 100 µM | > 100 µM
CC1=C[C@@H]([C@]2(O)[C@H]3[C@](C)(CC[C@]45C[C@]67OC(=O)C[C@H]6OC(C)(C)[C@@H]7C[C@@H](O)[C@H]4C(=O)[C@@]3(O)O5)C(=O)[C@]2(C)O)OC1=O [SCHISANDILACTONE F] | > 100 µM | > 100 µM | > 100 µM
C[C@@H]1C(=O)O[C@H]2[C@@H]1O[C@]13O[C@@]4(CC(=O)[C@]5(C)C(=O)[C@](C)(O)[C@H]2[C@@H]51)C[C@]12OC(=O)C[C@H]1O[C@@](C)(CO)[C@@H]2CC[C@H]4[C@H]3O [SCHISANDILACTONE G] | > 100 µM | > 100 µM | > 100 µM
C[C@@H]1C(=O)O[C@H]2[C@@H]1O[C@]13O[C@@]4(CC(=O)[C@]5(C)C(=O)[C@](C)(O)[C@@]2(O)[C@@H]51)C[C@]12OC(=O)C[C@H]1O[C@@](C)(CO)[C@@H]2CC[C@@H]4[C@H]3O [SCHISANDILACTONE H] | > 100 µM | > 100 µM | > 100 µM
C[C@@H]1C(=O)O[C@H]2[C@@H]1O[C@]13O[C@@]4(CC[C@]5(C)C(=O)[C@](C)(O)[C@H]2[C@H]15)C[C@]12OC(=O)C[C@H]1O[C@@](C)(CO)[C@@H]2CC[C@H]4C3=O [SCHISANDILACTONE I] | > 100 µM | > 100 µM | > 100 µM
C[C@@H]1C(=O)O[C@H]2[C@@H]1O[C@]13O[C@@]4(CC[C@]5(C)C(=O)[C@](C)(O)[C@@]2(O)[C@H]15)C[C@]12OC(=O)C[C@H]1O[C@@](C)(CO)[C@@H]2C[C@@H]1O[C@@]14C3=O [SCHISANDILACTONE J] | > 100 µM | > 100 µM | > 100 µM
